Results published in ChEMBL document CHEMBL4350958, “Rational Design of Short Peptide Variants by Using Kunitzin-RE, an Amphibian-Derived Bioactivity Peptide, for Acquired Potent Broad-Spectrum Antimicrobial and Improved Therapeutic Potential of Commensalism Coinfection of Pathogens” (J Med Chem, 2019).
Calls of active or inactive are those of the source. No cut-off for these calls is given here. Where a SMILES comes first, the peptide text is derived from it.

Experiments:
RAW264.7 [1] = assay: Cytotoxicity against mouse RAW264.7 cells assessed as cell viability at 2 to 64 uM measured after 18 to 24 hrs by MTT assay relative to control; format: cell-based; conditions: raw264.7, 64 µM
Procedure, shortened: (§1)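 MTT assay: RAW264.7 cells seeded at 1.0–2.0×10^4 per well and exposed to peptide (2–64 µM) for 18–24 h at 37 °C in 5% CO2. MTT (0.5 mg/mL) added for 4 h, formazan dissolved in DMSO, read at 570 nm. At least three independent experiments with triplicate wells.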

Staphylococcus aureus [2] = assay: Bactericidal activity against Staphylococcus aureus ATCC 29213 assessed as reduction in bacterial growth at MBC by time-kill assay; format: functional, organism-based
Procedure, shortened: (§2)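 Time-kill assay. E. coli ATCC 25922, S. aureus ATCC 29213 or C. albicans cgmcc 2.2086 at a final 0.5-1×10^5 CFU mL-1 treated at 1×MBC/MFC. Aliquots collected at different times to calculate survival, with an untreated control. Mean of three independent experiments, each with three technical replicates.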

Lipid bilayer = assay: Induction of membrane disruption in PG/CL/PE large unilamellar vesicles assessed as calcein-entrapped liposome leakage at 1 to 64 uM after 15 mins by spectrofluorophotometric assay
Procedure, shortened: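 Calcein-loaded LUVs (PG/CL/PE 2:1:7 w/w/w, E. coli membrane mimic), extruded through 100-nm filters, free dye removed on Sephadex G-50. Lipid (100 μM) incubated 15 min with peptide (1–64 μM). Calcein release read at ex 490/em 520 nm and normalised to Triton X-100. Triplicate, three biological replicates.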

Candida albicans [3] = assay: Fungicidal activity against Candida albicans cgmcc2.2086 assessed as reduction in bacterial growth at MFC by time-kill assay; format: functional, organism-based; procedure, shortened: as §2
Escherichia coli [4] = assay: Induction of cytoplasmic membrane depolarization in Escherichia coli ATCC 25922 at MIC up to 3000 secs by DiSC3-5 dye-based fluorescence spectrophotometric method; format: organism-based
Procedure, shortened: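 Mid-log E. coli ATCC 25922 (OD600 0.05) equilibrated with 0.4 μM DiSC3-5 and 100 mM K+ in 5 mM HEPES pH 7.4 with 20 mM glucose until fluorescence was stably quenched. Peptide then added in a 1-cm cuvette, and fluorescence (ex 622/em 670 nm) followed from 0 to 3000 s. Triplicate independent runs.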

RAW264.7 [5] = assay: Cytotoxicity against mouse RAW264.7 cells assessed as reduction in cell viability at 2 to 64 uM measured after 18 to 24 hrs by MTT assay relative to control; format: cell-based; conditions: raw264.7, 64 µM; procedure, shortened: as §1
Escherichia coli [6] = assay: Antibacterial activity against Escherichia coli ATCC 25922 assessed as ratio of MIC95 in presence of NaCl to in absence of NaCl; format: functional
Staphylococcus aureus [7] = assay: Drug uptake in plasma membrane of Staphylococcus aureus ATCC 29213 at MBC measured after 30 mins using FITC-labeled compound by microscopic analysis; format: ADME, organism-based; conditions: in vivo, 0.5 h
Procedure, shortened: (§3)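 E. coli ATCC 25922 or S. aureus ATCC 29213 (OD600 0.2) incubated with FITC-labeled peptide at 1×MBC, 37 °C, 30 min. Cells washed, resuspended with PI (10 μg/mL) in PBS, smeared and imaged by superresolution microscopy using 488 and 535 nm filters for FITC and PI. Peptide-free cells served as controls. Three independent scans.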

Staphylococcus aureus [8] = assay: Induction of morphological changes in Staphylococcus aureus ATCC 29213 assessed as hole formation at MBD measured after 1 hr by atomic force microscopic analysis; format: functional, organism-based
Escherichia coli [9] = assay: Induction of morphological changes in Escherichia coli ATCC 25922 assessed as membrane blebbing at MBD measured after 1 hr by scanning electron microscopic analysis; format: functional, organism-based
Escherichia coli [10] = assay: Induction of cytoplasmic membrane depolarization in Escherichia coli ATCC 25922 assessed as fluorescence intensity at 4 uM up to 3000 secs by DiSC3-5 dye-based fluorescence spectrophotometric method
Procedure, shortened: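 Mid-log E. coli ATCC 25922 (OD600 0.05) loaded with 0.4 μM DiSC3-5 and 100 mM K+ in 5 mM HEPES pH 7.4 with 20 mM glucose until fluorescence stabilized. Peptide added in a 1-cm cuvette and fluorescence (ex 622, em 670 nm) recorded 0–3000 s. Triplicate, three biological replicates.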

Staphylococcus aureus [11] = assay: Induction of morphological changes in Staphylococcus aureus ATCC 29213 assessed as cell content leakage at MBD measured after 1 hr by atomic force microscopic analysis; format: functional, organism-based
Lipopolysaccharide (LPS) = assay: Displacement of BODIPY-TR-cadaverine from Escherichia coli O111:B4 LPS at 64 uM after 1 hr by spectrofluorophotometric method relative to control
Procedure, shortened: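 E. coli O111:B4 LPS (50 μg/mL) preloaded 4 h with BODIPY-TR-cadaverine (5 μg/mL) in 50 mM Tris, pH 7.4. Mixed 1:1 with peptide (1–64 µM series), 1 h at 37 °C, then fluorescence read. Expressed as %ΔF: 0% is probe with LPS and no peptide, 100% is probe with LPS plus 10 μg/mL polymyxin B. Three technical replicates.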

Escherichia coli [12] = assay: Induction of morphological changes in Escherichia coli ATCC 25922 assessed as cell content leakage at MBD measured after 1 hr by scanning electron microscopic analysis; format: functional, organism-based
Pseudomonas aeruginosa [13] = assay: Antibacterial activity against gentamicin-resistant Pseudomonas aeruginosa ATCC 27853 measured after 24 hrs; format: functional, organism-based
Procedure, shortened: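 Broth microdilution modified from NCCLS. Mid-log bacteria at (0.5–1) × 10^5 CFU mL−1 in MHB, mixed with peptides serially diluted in 0.2% BSA. Incubated 24 h at 37 °C, read at A492. MIC taken as lowest concentration giving 95% growth inhibition. At least three independent experiments, each with three technical replicates.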

Escherichia coli [14] = assay: Induction of morphological changes in Escherichia coli ATCC 25922 assessed as hole formation at MBD measured after 1 hr by scanning electron microscopic analysis; format: functional, organism-based
Candida albicans [15] = assay: Antifungal activity against Candida albicans cgmcc2.2086 infected in C57BL/6 mouse model of keratitis assessed as reduction in fungal colonies in eyeballs at 5 mg/ml administered as topical eye drop every 5 mins for first 4 hrs and every 30 mins for next 7 hrs measured post-last dose by agar plate method relative to control; format: functional; design: scale not given: the % may be the effect or the level left
Escherichia coli [16] = assay: Induction of morphological changes in Escherichia coli ATCC 25922 assessed as cell content leakage at MBD measured after 1 hr by transmission electron microscopic analysis; format: functional, organism-based
Escherichia coli [17] = assay: Bactericidal activity against Escherichia coli ATCC 25922 assessed as reduction in bacterial growth at MBC measured within 30 mins by time-kill assay relative to control; format: functional; design: scale not given: the % may be the effect or the level left
Procedure, shortened: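 Time-kill assay. Cells at a final 0.5–1 × 10^5 CFU mL−1 were exposed to peptide at 1×MBC. Aliquots were removed at different times to calculate the survival rate against an untreated control. Mean of three independent experiments, each with three technical replicates.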

Escherichia coli [18] = assay: Disruption of plasma membrane integrity in Escherichia coli ATCC 25922 at MBC measured after 30 mins using FITC-labeled compound by propidium iodide staining-based microscopic analysis; format: organism-based; procedure, shortened: as §3
Escherichia coli [19] = assay: Induction of morphological changes in Escherichia coli ATCC 25922 assessed as membrane creping at MBD measured after 1 hr by scanning electron microscopic analysis; format: functional, organism-based
Pseudomonas aeruginosa [20] = assay: Bactericidal activity against gentamicin-resistant Pseudomonas aeruginosa ATCC 27853 incubated for 24 hrs followed by replating on agar plate and measured after overnight incubation; format: functional, organism-based

CC[C@H](C)[C@H](NC(=O)CN)C(=O)NCC(=O)N[C@@H](C)C(=O)N[C@H](C(=O)N[C@@H](CC(C)C)C(=O)N[C@@H](CCCCN)C(=O)N[C@H](C(=O)N[C@@H](CC(C)C)C(=O)N[C@H](C(=O)N[C@H](C(=O)NCC(=O)N[C@@H](CC(C)C)C(=O)N1CCC[C@H]1C(=O)N[C@@H](C)C(=O)N[C@@H](CC(C)C)C(=O)N[C@H](C(=O)N[C@@H](CO)C(=O)N[C@@H](Cc1c[nH]c2ccccc12)C(=O)N[C@H](C(=O)N[C@@H](CCCCN)C(=O)N[C@@H](CCCNC(=N)N)C(=O)N[C@@H](CCCCN)C(=O)N[C@@H](CCCNC(=N)N)C(=O)N[C@@H](CCC(N)=O)C(=O)N[C@@H](CCC(N)=O)C(N)=O)[C@@H](C)CC)[C@@H](C)CC)[C@@H](C)O)[C@@H](C)O)C(C)C)C(C)C [MELITTIN]
Activity (RAW264.7 [1]): Toxic
Activity (Staphylococcus aureus [2]): Active
Activity (Lipid bilayer): Active
Activity (Candida albicans [3]): Active

CC[C@H](C)[C@H](NC(=O)[C@H](CCCCN)NC(=O)[C@H](C)NC(=O)[C@H](C)N)C(=O)N[C@H](C(=O)N[C@@H](CC(C)C)C(=O)N[C@@H](CC(N)=O)C(=O)N1CCC[C@H]1C(=O)N[C@@H](CCCCN)C(=O)N[C@@H](Cc1ccccc1)C(=O)N[C@@H](CCCNC(=N)N)C(=O)N[C@@H](CS)C(=O)N[C@@H](CCCCN)C(=O)N[C@@H](C)C(=O)N[C@@H](C)C(=O)N[C@@H](Cc1ccccc1)C(=O)N[C@@H](CS)C(N)=O)[C@@H](C)CC (H-AAKIILNPKFRCKAAFC-NH2)
Activity (Escherichia coli [4]): Active

H-AARRILRWIFR-NH2
Activity (RAW264.7 [5]): > 89.76%
Ratio (Escherichia coli [6]): 16

H-AARIILRWRFR-NH2
Drug uptake (Staphylococcus aureus [7]): Active
Activity (Staphylococcus aureus [8]): Active
Activity (Escherichia coli [9]): Active
Flu intensity (Escherichia coli [10]): 3000 a.u.
Activity (Staphylococcus aureus [11]): Active
Activity (Lipopolysaccharide (LPS)): 180%
Activity (Escherichia coli [12]): Active
Activity (Pseudomonas aeruginosa [13]): Active
Activity (Escherichia coli [14]): Active
Activity (Candida albicans [15]): <=80%
Activity (Escherichia coli [16]): Active
Activity (Escherichia coli [17]): 99.99%
Activity (Escherichia coli [18]): Active
Activity (Escherichia coli [19]): Active
Activity (Pseudomonas aeruginosa [20]): Active
